The nature of test [1]: Inhibition of Bcl-XL (unknown origin) after 3 hrs by fluorescence polarization competition assay. Set-up: species or system Homo sapiens.
For another test, the species on record is Homo sapiens. Description: Selectivity ratio of Ki for Bcl-XL (unknown origin) to Ki for His6-MBP tagged recombinant human Mcl-1 residues 172 to 327 expressed in Escherichia coli. The procedure, abridged: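 Ratio computed as Ki(Bcl-xL) divided by Ki(Mcl-1). Both Ki values come from FP competition IC50s converted with the Nikolovska-Coleska equation, averaged over at least two independent assays. Hill-equation fit gives the IC50.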

Another test has as its system A-375. Description: Antiproliferative activity against human A375 cells after 48 hrs by Cell titer blue viability assay. The class given is functional, cell-based. The settings on record: A-375, 48 h. The procedure, abridged:
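A375 cells seeded at 5,000/well in DMEM with 10% HIFBS and PenStrep, cultured overnight. Compounds added at final 4.69–300 μM (two-fold series) in 1% DMSO; vehicle controls also at 1% DMSO. After 48 h exposure, Cell Titer-Blue added for 2 h, fluorescence read at 560 ex/590 em. Percent viability relative to untreated cells, corrected for cell-free background.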

In the next test the test system is SK-MEL-5. Description: Antiproliferative activity against human SK-MEL-5 cells after 48 hrs by Cell titer blue viability assay. Conditions: SK-MEL-5, 48 h. The class given is functional, cell-based.
Test [2] addresses T1, Induced myeloid leukemia cell differentiation protein Mcl-1 (Homo sapiens, UniProt Q07820). Description: Binding affinity to recombinant human 15N-labeled Mcl-1 (172 to 327 residues) expressed in Escherichia coli by NMR spectroscopy. A digest of the protocol: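 Proton shifts were referenced to the H2O/HDO signal (4.658 ppm versus external TSP) at 37 °C. The protein was size-exclusion purified to >98% purity by SDS-PAGE, with concentration determined by Bradford assay.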

The target of test [3] is T1, Induced myeloid leukemia cell differentiation protein Mcl-1. Description: Inhibition of His6-MBP tagged recombinant human Mcl-1 residues 172 to 327 expressed in Escherichia coli assessed as inhibition of interaction with Bak BH3 peptide (GQVGRQLAIIGDDINR) after 3 hrs by fluorescence polarization competition assay.

The source made the active and inactive calls. The rule behind the calls is not given here. Some results are limits rather than exact numbers.

T1 sequence (Q07820 whole entry, the tested form may be a part): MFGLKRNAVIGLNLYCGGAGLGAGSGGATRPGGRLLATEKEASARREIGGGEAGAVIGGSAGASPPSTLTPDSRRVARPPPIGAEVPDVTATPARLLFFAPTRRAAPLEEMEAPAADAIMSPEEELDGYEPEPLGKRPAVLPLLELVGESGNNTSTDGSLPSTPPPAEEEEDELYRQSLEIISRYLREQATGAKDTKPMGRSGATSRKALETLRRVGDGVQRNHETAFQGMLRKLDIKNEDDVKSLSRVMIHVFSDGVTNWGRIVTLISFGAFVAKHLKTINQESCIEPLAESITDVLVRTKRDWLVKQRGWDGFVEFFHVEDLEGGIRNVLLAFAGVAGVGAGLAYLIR

Turning to `O=C(O)c1cc(S(=O)(=O)Nc2ccc(Oc3cccc(Br)c3)cc2)c2ccccc2c1O`, the inhibition constant (Ki) in test [1] (read-out: Ki) is 300 nM. Also, the Ratio Ki in the test listed under Homo sapiens is 3.8.
Consider `Cc1cc(Oc2ccc(N(C3CCCC3)S(=O)(=O)c3cc(C(=O)O)c(O)c4ccccc34)cc2)cc(C)c1Cl`, for which the Ki in test [1] (read-out: Ki) was determined as 290 nM. The Ratio Ki in the test filed under Homo sapiens came to 8.8.
For `COc1ccc(NS(=O)(=O)c2cc(C(=O)O)c(O)c3ccccc23)cc1`, the Ki in test [1] (read-out: Ki) came to 71900 nM. Besides, in the test listed under Homo sapiens, the Ratio Ki is 6.
On to `O=C(O)c1cc(S(=O)(=O)Nc2ccc(Br)cc2Br)c2ccccc2c1O`, for which the inhibition constant Ki in test [1] (read-out: Ki) was 2310 nM. Further, the Ratio Ki in the test filed under Homo sapiens was determined as 5.5.
Turning to `CC(C)CN(c1ccc(OC(C)C)cc1)S(=O)(=O)c1cc(C(=O)O)c(O)c2ccccc12`, the Ki in test [1] (read-out: Ki) amounted to 6080 nM. In addition, the IC50 turned out to be 150 µM with A-375 and 300 µM in the test with SK-MEL-5. Besides, the result in test [2] was Active.
Take `O=C(O)c1cc(S(=O)(=O)Nc2ccc(Oc3ccc(Cl)cc3Cl)cc2)c2ccccc2c1O`: the Ki in test [1] (read-out: Ki) stood at 190 nM. For the same compound, the Ratio Ki in the test listed under Homo sapiens was 2.4.
For `CN(C)S(=O)(=O)c1cc(C(=O)O)c(O)c2ccccc12`, the Ki entry in test [1] is “Not Active”.
On the same count and under the same terms, the same measure for `O=C(O)c1cc(S(=O)(=O)NCc2ccccc2)c2ccccc2c1O`: “Not Active”.
For `O=C(O)c1cc(S(=O)(=O)Nc2cccc3ccccc23)c2ccccc2c1O`, in test [1] (read-out: Ki), the Ki was found to be 110000 nM. Also, the Ratio Ki in the test filed under Homo sapiens amounted to 10.
In the case of `COC(=O)c1cc(S(=O)(=O)N(CC(C)C)c2ccc(OC(C)C)cc2)c2ccccc2c1O`, the IC50 in the test with A-375 and with SK-MEL-5 was 300 µM throughout. Moreover, the inhibition entry in test [3] was “inactive”.
As for `O=C(O)c1cc(S(=O)(=O)NCC2CCCCC2)c2ccccc2c1O`, the Ki in test [1] (read-out: Ki) is 77600 nM. Further, the Ratio Ki in the test listed under Homo sapiens came out at 11.
The corresponding values for `O=C(O)c1cc(S(=O)(=O)Nc2ccc(Oc3cccc4ccccc34)cc2)c2ccccc2c1O` are 220 nM and 3.7.
For `CC(C)Oc1ccc(NS(=O)(=O)c2cc(C(=O)O)c(O)c3ccccc23)cc1`, the Ki entry in test [1] is on record as “Not Active”.
Take `COC(=O)c1cc(S(=O)(=O)N(CC(C)C)c2ccc(Br)cc2)c2ccccc2c1OC`: the inhibition constant (Ki) in test [3] was above 500 µM.
Turning to `O=C(O)c1cc(S(=O)(=O)Nc2ccc(Br)cc2)c2ccccc2c1O`, the Ki in test [1] (read-out: Ki) was 51400 nM. The IC50 in the test with A-375 and with SK-MEL-5 was 300 µM throughout. In the test listed under Homo sapiens, the Ratio Ki was determined as 19.
`CC(=O)OCOC(=O)c1cc(S(=O)(=O)N(CC(C)C)c2ccc(OC(C)C)cc2)c2ccccc2c1O`: in the test with SK-MEL-5, the IC50 amounted to 15 µM. For the same compound, in test [3], the inhibition entry was “inactive”.
Take `COC(=O)c1cc(S(=O)(=O)N(CC(C)C)c2ccc(Br)cc2)c2ccccc2c1O`: the Ki in test [3] is above 500 µM.
For the compound `O=C(O)c1cc(S(=O)(=O)Nc2ccc3ccccc3c2)c2ccccc2c1O`, in test [1] (read-out: Ki), the inhibitory constant (Ki) stood at 68500 nM. The Ratio Ki in the test filed under Homo sapiens stood at 15.
Taken in the same sequence, the figures for `Cc1cc(C)cc(Oc2ccc(NS(=O)(=O)c3cc(C(=O)O)c(O)c4ccccc34)cc2)c1` were 390 nM and 1.4.
The corresponding values for `Cc1cc(Oc2ccc(N(CC(C)C)S(=O)(=O)c3cc(C(=O)O)c(O)c4ccccc34)cc2)cc(C)c1Cl` are 170 nM and 2.1.
As to `O=C(O)c1cc(S(=O)(=O)Nc2ccc([N+](=O)[O-])cc2)c2ccccc2c1O`, the Ki in test [1] (read-out: Ki) is 23300 nM. Moreover, the Ratio Ki in the test listed under Homo sapiens came out at 5.2.
Regarding `NS(=O)(=O)c1cc(C(=O)O)c(O)c2ccccc12`, in test [1], the Ki result was “Not Active”.
Same read-out and setting: the same measure for `O=C(O)c1cc(S(=O)(=O)Nc2ccccc2)c2ccccc2c1O`: “Not Active”.
For `Cc1cc(Oc2ccc(N(Cc3ccccc3)S(=O)(=O)c3cc(C(=O)O)c(O)c4ccccc34)cc2)cc(C)c1Cl`, the Ki in test [1] (read-out: Ki) stood at 340 nM. Besides, the values for the IC50 with A-375 and in the test with SK-MEL-5 were 50 µM and 90 µM, respectively.
Turning to `Cc1cc(Oc2ccc(NS(=O)(=O)c3cc(C(=O)O)c(O)c4ccccc34)cc2)cc(C)c1Cl`, the inhibitory constant (Ki) in test [1] (read-out: Ki) came to 480 nM. For the same compound, the Ratio Ki in the test filed under Homo sapiens stood at 4.1.
Taken in the same sequence, the figures for `Cc1ccc(Oc2ccc(NS(=O)(=O)c3cc(C(=O)O)c(O)c4ccccc34)cc2)cc1` were 840 nM and 2.5.
As for `O=C(O)c1cc(S(=O)(=O)Nc2ccccc2C(F)(F)F)c2ccccc2c1O`, the Ki in test [1] (read-out: Ki) came to 19300 nM. Besides, the Ratio Ki in the test listed under Homo sapiens stood at 4.8.
With `O=C(O)c1cc(S(=O)(=O)NCc2ccc(Cl)cc2)c2ccccc2c1O`, the Ki in test [1] (read-out: Ki) amounted to 338000 nM. Further, the Ratio Ki in the test listed under Homo sapiens was 16.

For the origin of these results see ChEMBL document CHEMBL3779852, “Structure-based design of N-substituted 1-hydroxy-4-sulfamoyl-2-naphthoates as selective inhibitors of the Mcl-1 oncoprotein” (Eur J Med Chem, 2016).
